An excerpt weighted towards active compounds, which were near 2% of everything screened.
TPT1 inhibitor: inhibitors of Candida albicans tRNA 2'-phosphotransferase TPT1 | recombinant caTPT1, FP RNA substrate dephosphorylation | inhibition, % at 5 µM | 300,000 compounds, 0.81% hits;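 active = inhibition above the mean of all tested compounds plus 3 SD, set per screening campaign, cut at about 24% in these data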
CSN deneddyl inh: CSN deneddylation inhibition. inhibition, % at 12.5 µM. Purified CSN, SCF-Nedd8-OG deneddylation, fluorescence polarization. Q92905. 360,000 compounds, 0.38% hits. AID 651999;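 active = pattern-corrected inhibition above about 35%, with an unprinted fluorescence ratio check between 0.5 and 1.5, limit read from the data, passing the limit was not always enough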
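Material: human Csn5 produced in HEK293T cells; Input: enzyme 0.24 nM; Reagent: SCFSkp2-Nedd8OG substrate at 10 nM final; Dosing: 12.5 µM compound; Incubation: 90 min reaction at room temperature; Detection: fluorescence polarization of the substrate; Evaluation: % inhibition of substrate cleavage by Csn5; Control set: substrate-only high control, full reaction low control.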
Rpn11 inh: Rpn11 (human) deubiquitinase inhibition | O00487 | human 26S proteasome, Ub4-pepOG fluorescence polarization; 20S core pre-blocked with epoxomicin | inhibition, % at 20 µM | 360,000 compounds, 0.59% hits | AID 588493;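 active = inhibition at 20 µM, scaled to each plate's controls, above about 33%, limit read from the data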
ATG4B inh: blocks human ATG4B protease cleavage of LC3 substrate; Q9Y4P1; ATG4B cleavage of LC3-PLA2, NBD-HPC fluorescence, 1 h; inhibition, % at 8.33 µM; 340,000 compounds, 0.51% hits
HNF4A DNA FP: change in binding of human HNF4 alpha to DNA. P41235. HNF4a-FITC DNA binding, fluorescence polarization, 1 h. 360,000 compounds, 0.3% hits. activity change, % at 10 µM; in the data active = activity change above about 30%, passing the limit was not always enough
SENP1 inh: blocks the human SENP1 SUMO protease catalytic domain. Q9P0U3. recombinant SENP1 catalytic domain, CyPet-SUMO1-YPet FRET cleavage. inhibition, % at 10 µM. 360,000 compounds, 0.21% hits. AID 624204;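 active = inhibition at least 30% at 10 µM, raw YFP signal under a set limit, fluorescence ratio 0.5 to 1.5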
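Controls: no-enzyme wells low, DMSO-plus-enzyme wells high control. Test system: human recombinant His6-tagged SENP1 catalytic domain enzyme. Reagent: SFCypet-SUMO1-SFYpet FRET protein substrate, 25 nM final. Doses: one dose per compound, 10 µM, 0.5% DMSO. Detection: FRET, CFP and YFP emission. Timing: 50 min reaction at room temperature.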
Rpn11 confirm: Rpn11 inhibition confirmation, single concentration. AID 602318. purified human 26S proteasome, Ub4-pepOG fluorescence polarization; proteasome pretreated with epoxomicin. 1,900 compounds, 29% hits. inhibition, % at 20 µM. shares compounds with Rpn11 inh
MMP-2 counter: counter-screen for RPN11 inhibitors: inhibition of human MMP-2; shares compounds with Rpn11 inh; recombinant MMP-2, FRET peptide cleavage fluorescence; inhibition, % at 20 µM; 1,900 compounds, 4% hits;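 also: human MMP-2 activated beforehand with APMA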
Thrombin FP: counter-screen for RPN11 inhibitors: inhibition of bovine thrombin; shares compounds with Rpn11 inh; bovine thrombin cleavage of Ub4-pepOG, fluorescence polarization; inhibition, % at 20 µM; 1,900 compounds, 13% hits; AID 602333;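 active = mean inhibition at least 40% at 20 µM, or signal 3 deviations below plate average, so some actives read negative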
Target sequence (P00735 whole entry, looked up): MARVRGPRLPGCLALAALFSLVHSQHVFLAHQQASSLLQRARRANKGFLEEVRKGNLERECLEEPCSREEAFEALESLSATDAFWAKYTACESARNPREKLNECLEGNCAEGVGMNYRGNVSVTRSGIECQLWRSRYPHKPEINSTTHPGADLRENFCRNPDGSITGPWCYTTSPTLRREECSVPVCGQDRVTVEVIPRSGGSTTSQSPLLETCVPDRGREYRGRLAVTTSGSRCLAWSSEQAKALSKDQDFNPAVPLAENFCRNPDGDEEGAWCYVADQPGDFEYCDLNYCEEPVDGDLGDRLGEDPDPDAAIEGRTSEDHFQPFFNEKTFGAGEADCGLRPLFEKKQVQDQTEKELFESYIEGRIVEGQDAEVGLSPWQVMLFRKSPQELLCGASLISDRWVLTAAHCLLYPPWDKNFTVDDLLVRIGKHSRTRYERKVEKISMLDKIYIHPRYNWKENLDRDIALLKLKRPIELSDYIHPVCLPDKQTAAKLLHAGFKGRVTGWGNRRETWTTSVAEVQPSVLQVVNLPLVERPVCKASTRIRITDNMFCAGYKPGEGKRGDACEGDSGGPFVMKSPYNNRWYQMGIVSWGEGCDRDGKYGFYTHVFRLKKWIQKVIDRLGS
Each line names hits and unclear results; the compound was inactive in the other large screens (follow-up assays come after a bar, where shown). Rule as the data show it, unless noted: active = inhibition above about 40%; inactive = the rest.

Cc1onc(-c2ccccc2)c1C(=O)N/N=C/c1cc(Br)c(O)c(Br)c1	Rpn11 inh 42 (no result: TPT1 inhibitor) | Rpn11 confirm inactive | MMP-2 counter inactive | Thrombin FP inactive
CCCCOc1ccc2c(c1)/C(=C(\C(Cl)=C(Cl)Cl)[N+](=O)[O-])N2	Rpn11 inh 37 | Rpn11 confirm inactive | MMP-2 counter inactive | Thrombin FP inactive
O=C(Nc1ccnc(=O)[nH]1)c1sc2ccccc2c1Cl	Rpn11 inh 41 | Rpn11 confirm inactive | MMP-2 counter inactive | Thrombin FP inactive
CN1/C(=C/C2CC(=O)NC2=O)C(C)(C)c2ccccc21 (stereo not given)	none
O=C1c2ccccc2NC(c2ccc(Cl)cc2Cl)N1O (stereo not given)	none
Cn1c(=O)c2cc(NC(=O)Nc3cccnc3)ccc2n1Cc1ccc(Cl)cc1	Rpn11 inh 46 (no result: TPT1 inhibitor, ATG4B inh) | Rpn11 confirm inactive | MMP-2 counter inactive | Thrombin FP inactive
Cc1nc2ccc(C(=O)NCCCN3CCCC3=O)cn2c1N(C)C(=O)CCc1ccccc1	none (no result: TPT1 inhibitor, ATG4B inh)
CCC(CC)c1nc2cc(OC)c(OC)cc2c(=O)o1	Rpn11 inh active | Rpn11 confirm inactive | MMP-2 counter inactive | Thrombin FP inactive
CC(=O)Oc1ccc(/C=N\NC(=O)c2cc3c(ccc4ccccc43)o2)cc1	Rpn11 inh 129 | Rpn11 confirm 56 | MMP-2 counter inactive | Thrombin FP inactive
O=C(Nc1ccc(Oc2ncnc3cc(Cl)ccc23)nc1)c1cccs1	Rpn11 inh 50 | Rpn11 confirm inactive | MMP-2 counter inactive | Thrombin FP inactive
Fc1ccccc1-c1nc(-c2ccccc2)no1	Rpn11 inh 46 | Rpn11 confirm inactive | MMP-2 counter inactive | Thrombin FP inactive
Cc1nnc(C)c2c(C)n(C(c3ccccc3)c3ccccc3)c(C)c12	Rpn11 inh 43 | Rpn11 confirm inactive | MMP-2 counter inactive | Thrombin FP inactive
COc1ccc(OC)c(Nc2nc3nonc3nc2N2CCCC(C)C2)c1 (stereo not given)	Rpn11 inh 62 | Rpn11 confirm inactive | MMP-2 counter inactive | Thrombin FP inactive
Cc1ccc2sc(NNC(=O)c3cc(=O)c4ccccc4o3)nc2c1C	Rpn11 inh 48 | Rpn11 confirm inactive | MMP-2 counter inactive | Thrombin FP inactive
COc1ccc(C(CNC(=O)c2ccc(C)c(S(=O)(=O)N3CCOCC3)c2)N2CCCC2)cc1 (stereo not given)	none (no result: TPT1 inhibitor)
Cc1cc(Cl)ccc1Oc1ccccc1C(=O)CC#N	Rpn11 inh 56 | Rpn11 confirm inactive | MMP-2 counter inactive | Thrombin FP inactive
COc1ccc(C)cc1S(=O)(=O)N1CCCC(N2CCN(c3ccccc3)CC2)C1 (stereo not given)	none (no result: TPT1 inhibitor, ATG4B inh)
CCCOc1ccc(-c2nc(-c3ccc([N+](=O)[O-])cc3)cs2)cc1	none
FC(F)(F)c1nc(N2CCN(c3ccccc3)CC2)nc2c1CCCCC2	Rpn11 inh 48 | Rpn11 confirm inactive | MMP-2 counter inactive | Thrombin FP inactive
N#Cc1c(SCc2ccc(Cl)cc2)sc(C(=O)c2ccccc2)c1N	none
Cc1nc(C)c(C(=O)N/N=C/c2cc(Br)ccc2O)s1	Rpn11 inh 47 | Rpn11 confirm inactive | MMP-2 counter inactive | Thrombin FP inactive
Cc1ccc(NC(=O)C2(C)CCN2CCc2ccccc2)cc1O (stereo not given)	none (no result: TPT1 inhibitor, ATG4B inh)
CCOC(=O)c1ccccc1NC(=O)COC(=O)C(CC)Oc1ccccc1 (stereo not given)	none (no result: TPT1 inhibitor, ATG4B inh)
Cc1cccn2c(=O)c3cc(C(=O)NC4CCCC4)c(=N)n(C4CCCC4)c3nc12	Rpn11 inh 134 | Rpn11 confirm inactive | MMP-2 counter inactive | Thrombin FP inactive
CCC(C)(C)NC(=O)Cc1ccc(OC)c(OC)c1	Rpn11 inh 138 | Rpn11 confirm inactive | MMP-2 counter inactive | Thrombin FP inactive
Cc1ccc(Nc2nc(N)nc(CSc3nncn3C)n2)cc1	none
Cc1ccsc1C1C(C(=O)O)c2ccccc2C(=O)N1C (stereo not given)	Rpn11 inh 146 | Rpn11 confirm inactive | MMP-2 counter inactive | Thrombin FP inactive
CC(=O)NC(c1ccccc1)c1cc(Cl)c2cccnc2c1O (stereo not given)	none
CCCCc1ccc(-c2csc(/C(C#N)=C\c3ccc(C)o3)n2)cc1	CSN deneddyl inh 38, Rpn11 inh 62, HNF4A DNA FP 45 | Rpn11 confirm inactive | MMP-2 counter inactive | Thrombin FP inactive
CCS(=O)(=O)N1N=C(c2cccs2)CC1c1cc2cc(C)ccc2nc1Cl (stereo not given)	Rpn11 inh 64 | Rpn11 confirm inactive | MMP-2 counter inactive | Thrombin FP inactive
Cc1sc2nc(SCC(=O)c3cc(C)n(CC4CCCO4)c3C)n(C(C)C)c(=O)c2c1C (stereo not given)	Rpn11 inh 123 | Rpn11 confirm inactive | MMP-2 counter inactive | Thrombin FP inactive
COc1cc(/C=C/c2ccc3c(Br)cc(Br)c(O)c3n2)ccc1O	Rpn11 inh 43 | Rpn11 confirm inactive | MMP-2 counter inactive | Thrombin FP inactive
Cc1ccc(-c2c(C)c(-c3ccc(F)cc3)nc(N)c2C#N)o1	Rpn11 inh 42 | Rpn11 confirm inactive | MMP-2 counter inactive | Thrombin FP inactive
N#Cc1c(C(F)(F)F)cc(-c2ccc(F)cc2)nc1SCC(=O)O	none
O=C(C[n+]1cccc2ccccc21)c1ccccc1	none (not shown: Rpn11 inh)
COc1cc(NC(=O)CCn2c(=S)[nH]c3ccccc3c2=O)cc(OC)c1OC	Rpn11 inh 64 (no result: TPT1 inhibitor, ATG4B inh) | Rpn11 confirm 103 | MMP-2 counter inactive | Thrombin FP inactive
Cc1cc2oc(=O)cc(CN3CCCCC3)c2cc1C	none
CCN(CC(=O)Nc1ccccc1C(F)(F)F)C(=O)COc1cccc2c1OC(C)(C)C2	none
N#Cc1ccc(C(=O)N(Cc2ccco2)c2c(N)n(Cc3ccccc3)c(=O)[nH]c2=O)cc1	none (no result: TPT1 inhibitor)
CCOC(=O)c1c(NC(=O)Nc2ccc(F)cc2)sc2c1CCN(C)C2	none
Cc1ccc(Cn2c(/C=C/c3ccco3)nc3ccccc32)cc1	Rpn11 inh 59 | Rpn11 confirm inactive | MMP-2 counter inactive | Thrombin FP inactive
Nc1ncnc(N)c1N=Nc1ccccc1	none (no result: TPT1 inhibitor)
O=C(N/N=C/c1cc(Br)c(O)c(Br)c1)c1cc2c(ccc3ccccc32)o1	Rpn11 inh 74 (no result: TPT1 inhibitor) | Rpn11 confirm 59 | MMP-2 counter inactive | Thrombin FP 139
